The source made the active and inactive calls. The rule behind the calls is not given here.

In test [1] the target is Mitogen-activated protein kinase kinase kinase 19 (Homo sapiens) (UniProt Q56UN5). The test is described as follows: Binding affinity to wild-type human partial length YSK4 (T1019 to H1328 residues) expressed in mammalian expression system assessed as residual binding level at 1 uM by Kinomescan method relative to control.
Test [2] deals with cAMP-dependent protein kinase catalytic subunit alpha (Homo sapiens) (UniProt P17612). The test is described as follows: Binding affinity to wild-type human partial length PKAC-alpha (G10 to F351 residues) expressed in bacterial expression system assessed as residual binding level at 1 uM by Kinomescan method relative to control.
Test [3] has as its target Cyclin-dependent kinase 16 (Homo sapiens) (UniProt Q00536). Put plainly: Binding affinity to wild-type human partial length PCTK1 (G160 to A474 residues) expressed in mammalian expression system assessed as residual binding level at 1 uM by Kinomescan method relative to control.
Test [4] deals with Protein-tyrosine kinase 2-beta (Homo sapiens) (UniProt Q14289). The test is described as follows: Binding affinity to wild-type human full length PYK2 (M1 to E967 residues) expressed in bacterial expression system assessed as residual binding level at 1 uM by Kinomescan method relative to control. The method, boiled down: (§1)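 Single-concentration KINOMEscan (DiscoverX) binding screen at 1 μM against a panel of 468 purified kinases and mutants. The read-out is binding relative to control.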

Another test has as its system EOL1. Put plainly: Cell cycle arrest in human EOL-1 cells assessed as accumulation at G0/G1 phase at 0.01 to 0.3 uM after 12 hrs by propidium iodide/RNase staining-based flow cytometric analysis. The format is functional. The method, boiled down:
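Cells treated with compound or DMSO for the stated periods, fixed overnight in 70% cold ethanol at −20 °C, stained with PI/RNase buffer, then analysed by flow cytometry for cell-cycle distribution. For NCI-H1703 stimulation, PDGF AA was used at 100 ng/mL.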

Test [5] deals with Calcium/calmodulin-dependent protein kinase type II subunit alpha (Homo sapiens) (UniProt Q9UQM7). Put plainly: Binding affinity to wild-type human partial length CAMK2A (M1 to K328 residues) expressed in bacterial expression system assessed as residual binding level at 1 uM by Kinomescan method relative to control. The method in brief: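 Kinome-wide competition binding screen against a panel of 468 purified kinases/mutants, with the test compound at a single concentration of 1 μM. Read-out is the relative binding activity of each kinase in the presence of compound.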

In test [6] the target is Serine/threonine-protein kinase ULK2 (Homo sapiens) (UniProt Q8IYT8). The test is described as follows: Binding affinity to wild-type human partial length ULK2 (M1 to S301 residues) expressed in mammalian expression system assessed as residual binding level at 1 uM by Kinomescan method relative to control. The method in brief:
(§2)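 KINOMEscan competition binding against a panel of 468 purified kinases/mutants, compound tested at 1 μM; readout is relative binding activity versus control.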

For test [7], the target named is Wee1-like protein kinase 2 (Homo sapiens) (UniProt P0C1S8). The test is described as follows: Binding affinity to wild-type human partial length WEE2 (M204 to K492 residues) expressed in bacterial expression system assessed as residual binding level at 1 uM by Kinomescan method relative to control.
The target in test [8] is Eukaryotic translation initiation factor 2-alpha kinase 1 (Homo sapiens) (UniProt Q9BQI3). The test is described as follows: Binding affinity to wild-type human partial length EIF2AK1 (Q147 to E603 residues) expressed in mammalian expression system assessed as residual binding level at 1 uM by Kinomescan method relative to control.
Test [9] has as its target Serine/threonine-protein kinase Nek9 (Homo sapiens) (UniProt Q8TD19). Put plainly: Binding affinity to wild-type human partial length NEK9 (P32 to R328 residues) expressed in bacterial expression system assessed as residual binding level at 1 uM by Kinomescan method relative to control. The method in brief:
as §2

In test [10] the target is cGMP-dependent protein kinase 2 (Homo sapiens) (UniProt Q13237). Put plainly: Binding affinity to wild-type human partial length PRKG2 (S422 to F762 residues) expressed in mammalian expression system assessed as residual binding level at 1 uM by Kinomescan method relative to control.
For test [11], the target named is cGMP-dependent protein kinase 1 (Homo sapiens) (UniProt Q13976). The test is described as follows: Binding affinity to wild-type human partial length PRKG1 (L339 to F686 residues) expressed in bacterial expression system assessed as residual binding level at 1 uM by Kinomescan method relative to control.
Test [12] deals with Phosphorylase b kinase gamma catalytic chain, skeletal muscle/heart isoform (Homo sapiens) (UniProt Q16816). The test is described as follows: Binding affinity to wild-type human full length PHKG1 (M1 to Y387 residues) expressed in bacterial expression system assessed as residual binding level at 1 uM by Kinomescan method relative to control. The method, boiled down: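 KINOMEscan competition binding against 468 purified kinases/mutants, test compound at 1 µM; residual binding relative to control.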

Test [13] addresses Serine/threonine-protein kinase PAK 2 (Homo sapiens) (UniProt Q13177). The test is described as follows: Binding affinity to wild-type human partial length PAK2 (P151 to R525 residues) expressed in bacterial expression system assessed as residual binding level at 1 uM by Kinomescan method relative to control. The method, boiled down: as §2
Test [14] concerns the target Platelet-derived growth factor receptor alpha (Homo sapiens, UniProt P16234). Put plainly: Inhibition of PDGFRalpha autophosphorylation at Y754 residue in human EOL-1 cells up to 300 nM after 2 hrs by Western blot method. The format is cell-based.
Test [15] deals with Serine/threonine-protein kinase Nek7 (Homo sapiens) (UniProt Q8TDX7). The test is described as follows: Binding affinity to wild-type human full length NEK7 (M1 to S302 residues) expressed in bacterial expression system assessed as residual binding level at 1 uM by Kinomescan method relative to control. The method in brief:
as §1

In test [16] the target is Ribosomal protein S6 kinase alpha-1 (Homo sapiens) (UniProt Q15418). The test is described as follows: Binding affinity to wild-type human partial length N-terminal RSK1 Kinase domain 1 (M1 to E388 residues) expressed in bacterial expression system assessed as residual binding level at 1 uM by Kinomescan method relative to control.
For test [17], the target named is Ribosomal protein S6 kinase beta-1 (Homo sapiens) (UniProt P23443). The test is described as follows: Binding affinity to wild-type human partial length S6K1 (M1 to S421 residues) expressed in mammalian expression system assessed as residual binding level at 1 uM by Kinomescan method relative to control.
The target of test [18] is Proto-oncogene tyrosine-protein kinase Src (Homo sapiens) (UniProt P12931). The test is described as follows: Binding affinity to wild-type human partial length SRC (L240 to L536 residues) expressed in bacterial expression system assessed as residual binding level at 1 uM by Kinomescan method relative to control.
The test system of test [19] is Receptor-type tyrosine-protein kinase FLT3 (Homo sapiens), P36888 [UNDEFINED MUTATION]. The test is described as follows: Binding affinity to human partial length FLT3 ITD/D835V double mutant expressed in bacterial expression system assessed as residual binding level at 1 uM by Kinomescan method relative to control. The method in brief:
(§3)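 Kinome-wide single-concentration binding screen (KINOMEscan) at 1 μM against a panel of 468 purified kinases and mutants. Read-out is relative binding of each kinase compared with control. Selectivity across the panel was summarised as an S(10) score.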

In test [20] the test system is Tyrosine-protein kinase ABL1 (Homo sapiens), P00519 [T315I]. Put plainly: Binding affinity to human non-phosphorylated ABL1 T315I mutant (S229 to K512 residues) expressed in mammalian expression system assessed as residual binding level at 1 uM by Kinomescan method relative to control. The method, boiled down:
as §3

Chain of Serine/threonine-protein kinase PAK 2 (Homo sapiens) (Q13177 whole entry, the tested form may be a part): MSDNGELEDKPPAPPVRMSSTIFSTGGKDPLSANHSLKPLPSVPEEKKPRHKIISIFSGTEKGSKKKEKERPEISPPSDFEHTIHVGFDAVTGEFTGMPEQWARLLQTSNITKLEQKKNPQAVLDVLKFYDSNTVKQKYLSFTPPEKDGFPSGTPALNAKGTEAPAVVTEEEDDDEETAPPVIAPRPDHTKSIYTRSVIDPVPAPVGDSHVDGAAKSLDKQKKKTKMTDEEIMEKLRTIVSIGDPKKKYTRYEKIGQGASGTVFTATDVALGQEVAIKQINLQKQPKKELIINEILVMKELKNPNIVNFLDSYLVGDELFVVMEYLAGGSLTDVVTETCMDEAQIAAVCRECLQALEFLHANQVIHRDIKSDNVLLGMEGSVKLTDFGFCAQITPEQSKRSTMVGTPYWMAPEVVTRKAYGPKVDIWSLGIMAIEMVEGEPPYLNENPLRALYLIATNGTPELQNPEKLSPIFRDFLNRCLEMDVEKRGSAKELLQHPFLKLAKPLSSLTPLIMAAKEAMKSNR
Chain of Phosphorylase b kinase gamma catalytic chain, skeletal muscle/heart isoform (Homo sapiens) (Q16816 whole entry, looked up, the tested form may be a part, canonical isoform): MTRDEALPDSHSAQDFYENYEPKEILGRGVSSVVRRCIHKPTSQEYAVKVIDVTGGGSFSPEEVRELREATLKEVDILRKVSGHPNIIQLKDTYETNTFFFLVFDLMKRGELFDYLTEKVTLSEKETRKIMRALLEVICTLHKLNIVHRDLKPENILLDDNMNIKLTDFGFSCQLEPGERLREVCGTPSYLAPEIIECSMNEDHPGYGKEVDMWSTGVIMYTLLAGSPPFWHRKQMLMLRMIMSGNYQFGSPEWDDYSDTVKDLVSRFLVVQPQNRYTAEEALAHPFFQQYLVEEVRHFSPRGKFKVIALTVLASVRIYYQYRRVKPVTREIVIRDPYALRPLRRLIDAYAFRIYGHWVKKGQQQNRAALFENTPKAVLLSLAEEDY
Chain of Serine/threonine-protein kinase Nek9 (Homo sapiens) (Q8TD19 whole entry, the tested form may be a part): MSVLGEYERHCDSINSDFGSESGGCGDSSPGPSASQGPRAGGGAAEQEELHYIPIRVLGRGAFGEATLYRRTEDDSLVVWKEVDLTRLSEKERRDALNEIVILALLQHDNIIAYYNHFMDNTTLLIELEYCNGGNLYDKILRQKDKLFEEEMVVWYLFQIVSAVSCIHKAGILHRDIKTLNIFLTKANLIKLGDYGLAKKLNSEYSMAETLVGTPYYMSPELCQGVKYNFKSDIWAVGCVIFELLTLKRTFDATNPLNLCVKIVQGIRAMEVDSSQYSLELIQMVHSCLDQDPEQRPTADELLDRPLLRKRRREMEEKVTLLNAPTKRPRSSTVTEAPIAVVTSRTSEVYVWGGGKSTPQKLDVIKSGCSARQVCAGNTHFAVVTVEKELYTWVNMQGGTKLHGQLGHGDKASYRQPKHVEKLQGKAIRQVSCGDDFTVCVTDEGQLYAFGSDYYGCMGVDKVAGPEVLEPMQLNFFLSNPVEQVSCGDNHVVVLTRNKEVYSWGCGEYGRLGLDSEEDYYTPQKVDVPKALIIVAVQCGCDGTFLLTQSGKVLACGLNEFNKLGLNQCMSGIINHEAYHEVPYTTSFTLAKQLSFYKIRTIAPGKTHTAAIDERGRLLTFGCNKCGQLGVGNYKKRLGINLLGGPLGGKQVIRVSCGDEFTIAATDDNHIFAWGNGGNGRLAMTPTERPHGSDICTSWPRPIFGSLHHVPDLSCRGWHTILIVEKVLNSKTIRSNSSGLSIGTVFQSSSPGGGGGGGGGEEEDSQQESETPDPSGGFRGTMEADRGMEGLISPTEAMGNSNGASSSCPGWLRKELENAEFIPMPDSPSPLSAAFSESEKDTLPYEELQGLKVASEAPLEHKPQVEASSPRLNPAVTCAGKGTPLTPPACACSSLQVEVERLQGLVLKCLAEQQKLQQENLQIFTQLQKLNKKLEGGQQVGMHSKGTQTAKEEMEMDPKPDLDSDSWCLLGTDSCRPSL
Chain of Protein-tyrosine kinase 2-beta (Homo sapiens) (Q14289 whole entry, looked up, the tested form may be a part): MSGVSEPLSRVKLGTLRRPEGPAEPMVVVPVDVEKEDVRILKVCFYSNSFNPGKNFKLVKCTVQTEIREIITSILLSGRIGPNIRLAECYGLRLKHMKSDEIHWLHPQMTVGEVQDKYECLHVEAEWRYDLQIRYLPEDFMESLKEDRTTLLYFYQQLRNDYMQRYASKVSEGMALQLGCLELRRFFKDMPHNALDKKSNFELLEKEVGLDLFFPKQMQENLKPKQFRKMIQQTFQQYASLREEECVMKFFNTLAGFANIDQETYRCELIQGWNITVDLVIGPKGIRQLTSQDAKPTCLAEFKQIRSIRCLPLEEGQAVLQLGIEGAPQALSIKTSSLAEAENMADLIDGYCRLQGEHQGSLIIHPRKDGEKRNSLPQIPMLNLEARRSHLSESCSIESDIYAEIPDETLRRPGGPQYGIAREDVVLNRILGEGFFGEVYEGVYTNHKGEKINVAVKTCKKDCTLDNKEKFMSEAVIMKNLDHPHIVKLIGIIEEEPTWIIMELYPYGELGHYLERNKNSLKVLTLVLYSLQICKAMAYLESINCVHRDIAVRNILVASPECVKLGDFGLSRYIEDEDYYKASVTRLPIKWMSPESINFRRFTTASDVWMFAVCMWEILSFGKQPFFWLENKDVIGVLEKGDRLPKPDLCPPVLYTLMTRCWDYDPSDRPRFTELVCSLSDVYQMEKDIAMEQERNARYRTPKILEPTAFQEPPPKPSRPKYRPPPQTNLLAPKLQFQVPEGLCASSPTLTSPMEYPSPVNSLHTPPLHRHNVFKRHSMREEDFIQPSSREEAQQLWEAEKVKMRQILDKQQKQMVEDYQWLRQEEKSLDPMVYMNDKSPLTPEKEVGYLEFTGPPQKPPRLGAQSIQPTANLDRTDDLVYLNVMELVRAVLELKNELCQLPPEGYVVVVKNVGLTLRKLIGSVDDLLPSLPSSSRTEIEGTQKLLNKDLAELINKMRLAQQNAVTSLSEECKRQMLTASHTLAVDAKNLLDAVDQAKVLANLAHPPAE
Chain of Eukaryotic translation initiation factor 2-alpha kinase 1 (Homo sapiens) (Q9BQI3 whole entry, the tested form may be a part): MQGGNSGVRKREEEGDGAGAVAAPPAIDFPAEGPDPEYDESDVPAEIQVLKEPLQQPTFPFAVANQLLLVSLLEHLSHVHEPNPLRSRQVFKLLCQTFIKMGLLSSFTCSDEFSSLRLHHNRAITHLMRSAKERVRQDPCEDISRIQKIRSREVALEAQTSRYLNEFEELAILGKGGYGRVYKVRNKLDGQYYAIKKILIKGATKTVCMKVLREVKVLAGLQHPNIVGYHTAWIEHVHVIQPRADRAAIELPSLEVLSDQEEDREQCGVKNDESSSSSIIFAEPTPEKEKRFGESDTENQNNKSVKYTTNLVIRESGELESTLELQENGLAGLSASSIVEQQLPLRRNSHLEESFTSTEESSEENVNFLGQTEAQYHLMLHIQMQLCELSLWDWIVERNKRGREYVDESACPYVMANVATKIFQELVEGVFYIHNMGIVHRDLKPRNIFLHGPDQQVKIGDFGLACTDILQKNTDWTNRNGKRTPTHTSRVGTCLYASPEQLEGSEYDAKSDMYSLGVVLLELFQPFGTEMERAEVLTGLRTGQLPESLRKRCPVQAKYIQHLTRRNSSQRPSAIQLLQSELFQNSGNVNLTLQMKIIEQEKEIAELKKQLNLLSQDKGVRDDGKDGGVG
Chain of cGMP-dependent protein kinase 1 (Homo sapiens) (Q13976 whole entry, the tested form may be a part, canonical isoform): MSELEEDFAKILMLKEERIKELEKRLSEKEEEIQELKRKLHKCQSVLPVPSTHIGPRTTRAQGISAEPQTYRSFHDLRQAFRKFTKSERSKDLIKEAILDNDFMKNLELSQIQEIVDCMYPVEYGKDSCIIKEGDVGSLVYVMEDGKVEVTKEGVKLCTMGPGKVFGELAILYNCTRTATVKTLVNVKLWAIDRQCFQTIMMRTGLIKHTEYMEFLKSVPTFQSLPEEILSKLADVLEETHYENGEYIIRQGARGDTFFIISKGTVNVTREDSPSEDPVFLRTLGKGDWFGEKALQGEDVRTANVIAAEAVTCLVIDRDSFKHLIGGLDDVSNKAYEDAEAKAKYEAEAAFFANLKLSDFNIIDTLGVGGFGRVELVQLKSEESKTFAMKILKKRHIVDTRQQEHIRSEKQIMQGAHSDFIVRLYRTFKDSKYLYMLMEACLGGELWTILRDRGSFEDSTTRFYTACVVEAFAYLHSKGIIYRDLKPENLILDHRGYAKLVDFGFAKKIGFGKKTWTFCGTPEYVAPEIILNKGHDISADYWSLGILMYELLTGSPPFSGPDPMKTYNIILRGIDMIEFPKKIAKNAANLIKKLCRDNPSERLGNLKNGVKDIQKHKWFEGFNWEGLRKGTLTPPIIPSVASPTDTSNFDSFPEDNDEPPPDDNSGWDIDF
Chain of cGMP-dependent protein kinase 2 (Homo sapiens) (Q13237 whole entry, the tested form may be a part): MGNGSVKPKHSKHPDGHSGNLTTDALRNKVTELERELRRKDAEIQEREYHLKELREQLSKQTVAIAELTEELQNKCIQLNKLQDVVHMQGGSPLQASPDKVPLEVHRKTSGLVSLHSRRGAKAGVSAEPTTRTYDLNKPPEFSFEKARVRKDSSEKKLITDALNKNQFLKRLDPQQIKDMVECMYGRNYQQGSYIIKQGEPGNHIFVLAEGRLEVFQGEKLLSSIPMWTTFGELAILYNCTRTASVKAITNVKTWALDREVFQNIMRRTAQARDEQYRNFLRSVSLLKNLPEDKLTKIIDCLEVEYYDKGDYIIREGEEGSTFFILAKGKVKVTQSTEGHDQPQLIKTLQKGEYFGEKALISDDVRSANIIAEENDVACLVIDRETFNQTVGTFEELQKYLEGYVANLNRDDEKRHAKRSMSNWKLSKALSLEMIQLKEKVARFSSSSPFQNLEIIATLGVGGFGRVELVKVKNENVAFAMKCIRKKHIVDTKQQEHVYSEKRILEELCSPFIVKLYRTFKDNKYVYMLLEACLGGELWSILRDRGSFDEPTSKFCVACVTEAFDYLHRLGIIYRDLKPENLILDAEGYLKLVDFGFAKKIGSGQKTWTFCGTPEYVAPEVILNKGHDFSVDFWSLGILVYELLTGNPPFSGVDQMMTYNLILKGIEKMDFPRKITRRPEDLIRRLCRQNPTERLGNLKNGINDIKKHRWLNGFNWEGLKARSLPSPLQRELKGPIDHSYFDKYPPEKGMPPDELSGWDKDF

With `Cc1ccc(NC(=O)c2ccc(CN(CCN(C)C)C(=O)c3cccnc3)cc2)cc1Nc1nccc(-c2cccnc2)n1`, the Activity in test [1] turned out to be 96%; in [2], 95%; in test [3] it was 100%; in test [4], 99%; in test [5] it was 89%; in test [6] it was 84%. Besides, the Activity in test [7] was 96%; in test [8], 100%; in [9], 92%; in test [10], 100%; in test [11], 85%; in test [12] it was 94%. For the same molecule, the Activity in test [13] turned out to be 82%; in [15], 96%; in test [16], 99%; in test [17], 100%; in test [18] it was 100%; in test [19], 98%. The Activity in test [20] turned out to be 100%. The outcome with EOL1 was Active. For the same molecule, in [14], the inhibition entry was “inactive”.

The values above are taken from ChEMBL document CHEMBL4229344 (Eur J Med Chem, 2018).
